Series [1] has as its target T1, Nuclear receptor subfamily 1 group I member 2 (Homo sapiens, UniProt O75469).
T1 sequence (O75469 whole entry): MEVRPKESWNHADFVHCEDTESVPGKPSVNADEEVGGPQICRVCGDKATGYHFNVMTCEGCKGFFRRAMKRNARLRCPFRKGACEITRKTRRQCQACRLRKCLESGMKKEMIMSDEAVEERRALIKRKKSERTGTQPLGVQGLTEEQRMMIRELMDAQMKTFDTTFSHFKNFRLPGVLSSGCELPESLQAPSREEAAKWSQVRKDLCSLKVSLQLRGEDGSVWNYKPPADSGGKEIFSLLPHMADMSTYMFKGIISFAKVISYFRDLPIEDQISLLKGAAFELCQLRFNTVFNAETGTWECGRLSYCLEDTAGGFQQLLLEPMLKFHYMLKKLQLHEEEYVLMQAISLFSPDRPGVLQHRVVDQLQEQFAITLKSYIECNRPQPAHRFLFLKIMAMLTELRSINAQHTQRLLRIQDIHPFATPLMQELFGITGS
Nature of the series: Antagonist activity at full length human PXR transfected in human HepG2 cells assessed as reduction in rifaximin-induced receptor transactivation at 50 uM after 18 hrs by luciferase reporter assay. The note with it: hepg2, 18 h. The format is cell-based. The method in brief: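 HepG2 (5 × 10⁴ cells/well, MEM/10% FBS) transiently transfected with full-length human PXR, RXR, PXRE-luciferase reporter and Renilla vectors, then treated 18 h with rifaximin (10 μM) plus compound (50 μM). Luciferase read-out normalised as RLU/Renilla RRU; p < 0.05 significance.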

A short description of series [2]: Solubility of the compound. The format is physicochemical.
The target of series [3] is T1, Nuclear receptor subfamily 1 group I member 2. Nature of the series: Antagonist activity at PXR (unknown origin).
The target is the same in series [4]. Nature of the series: Antagonist activity at full length human PXR transfected in human HepG2 cells assessed as reduction in rifaximin-induced receptor transactivation after 18 hrs by luciferase reporter assay. The following applies: for inhibition (INH): human, hepg2, 18 h. Type of series: cell-based. The method in brief:
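Rifaximin-stimulated (10 μM) HepG2 transiently co-transfected with 75 ng pSG5-hPXRT1, 75 ng pSG5-RXR, 250 ng pGL3(henance)PXRE reporter and 100 ng pGL4.70-Renilla, then co-treated 18 h with compound at 10, 25 and 50 μM. Firefly luciferase RLU divided by Renilla RRU to normalise transfection efficiency; IC50 taken from concentration-response curve.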
(In general: Reporter assays use an easily measured gene product as a stand-in for the process of interest.)

For series [5] the target is unchanged. Nature of the series: Antagonist activity against PXR in human HepG2 cells assessed as inhibition of rifaximin-induced CYP3A4 gene expression at 25 uM after 18 hrs by quantitative real-time PCR analysis. The following applies: hepg2, 18 h. The format is cell-based. (In general: Real-time PCR tracks product formation cycle by cycle.)
For series [6] the target is unchanged. Nature of the series: Activity at PXR in human HepG2 cells assessed as up regulation of rifaximin-induced PXR gene expression at 25 uM after 18 hrs by quantitative real-time PCR analysis. The following applies: hepg2, 18 h.
Series [7] relates to HepG2. In words: Toxicity in human HepG2 cells expressing human full-length PXR assessed as reduction in cell viability at 50 uM. Type of series: cell-based. The following applies: hepg2, 50 µM.
Series [8] addresses T1, Nuclear receptor subfamily 1 group I member 2. Nature of the series: Transactivation of full length human PXR transfected in human HepG2 cells after 18 hrs by luciferase reporter assay relative to rifaximin. Type of series: cell-based. The method in brief:
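In HepG2 transfected with hPXR, RXR, PXRE-luciferase and Renilla plasmids, cells were exposed 18 h to compound at 10 μM, or at 10, 25 and 50 μM for EC50 determination, alongside rifaximin (10 μM) as reference agonist. Firefly signal normalised to Renilla.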

Series [9] has as its system HepG2. Nature of the series: Up regulation of full length PXR expression in human HepG2 cells at 10 uM after 18 hrs by quantitative real-time PCR analysis. The format is functional, cell-based.
Series [10] deals with T1, Nuclear receptor subfamily 1 group I member 2. Nature of the series: Transactivation of PXR in human HepG2 cells assessed as up regulation of CYP3A4 gene expression at 10 uM after 18 hrs by quantitative Real-time PCR analysis. The format is cell-based. The note with it: hepg2, 18 h.

Molecules are shown by their SMILES. Calls of active or inactive are those of the source. The calls are words filed in the database; no cut-off is given here.

A word on the IC50: it is the midpoint of a concentration-inhibition curve. For orientation: EC50 means the midpoint of the concentration-response curve. High values mean weaker potency, low ones greater potency.

In the case of `CC/C(=C(/CC)c1ccc(OCCCCOS(=O)(=O)[O-])cc1)c1ccc(OCCCCOS(=O)(=O)[O-])cc1.[Na+].[Na+]`, the “inhibition (INH)” value in series [1] was “Not Active”.
As to `CC/C(=C(/CC)c1ccc(OCCOS(=O)(=O)[O-])cc1)c1ccc(OCCOS(=O)(=O)[O-])cc1.[Na+].[Na+]`, the “inhibition (INH)” value in series [1] is reported as “Not Active”.
For `CC/C(=C(/CC)c1ccc(OCCCCOC(C)=O)cc1)c1ccc(OCCCCOC(C)=O)cc1`, the solubility result in series [2] is “Insoluble”.
`Cc1cc(-c2onc(C)c2C(=O)Sc2ccccc2)no1` gave an IC50 in [3] of 850 nM.
Take `CC/C(=C(/CC)c1ccc(OCCO)cc1)c1ccc(OCCO)cc1`: the “inhibition (INH)” value in series [1] is given as “Active”; in [4], “Dose-dependent effect”; in series [5], “Active”. The IC50 in series [4] came out at 27.4 µM. In addition, the result in [6] was Active.
Turning to `CC/C(=C(/CC)c1ccc(OS(=O)(=O)[O-])cc1)c1ccc(OS(=O)(=O)[O-])cc1.[Na+].[Na+]`, the “inhibition (INH)” value in [1] is reported as “Not Active”.
Still for that read-out and setting: next, `CC/C(=C(/CC)c1ccc(OCCCOC(C)=O)cc1)c1ccc(OCCCOC(C)=O)cc1`: “Active”.
Regarding `CC/C(=C(/CC)c1ccc(O)cc1)c1ccc(O)cc1` [DIETHYLSTILBESTROL], the “inhibition (INH)” value is “Active” in series [1], “Dose-dependent effect” in series [4] and “Active” in [5]. In [4], the IC50 was 14.6 µM. Further, in [6], the result was Active.
Take `CC/C(=C(/CC)c1ccc(OCCOC(C)=O)cc1)c1ccc(OCCOC(C)=O)cc1`: the “inhibition (INH)” value in series [1] was “Active”.
The same measure, in the same setting: the same measure for `CC/C(=C(/CC)c1ccc(OCCCOS(=O)(=O)[O-])cc1)c1ccc(OCCCOS(=O)(=O)[O-])cc1.[Na+].[Na+]`: “Not Active”.
Turning to `CC/C(=C(/CC)c1ccc(OCCCO)cc1)c1ccc(OCCCO)cc1`, the Activity result in series [7] is “Toxic”.
Regarding `CC/C(=C(/CC)c1ccc(OC)cc1)c1ccc(OC)cc1`, the EC50 in series [8] came to 10.5 µM. In series [9], the result was Active. For the same molecule, the result in series [10] was Active.
With `CC/C(=C(/CC)c1ccc(OCCCCO)cc1)c1ccc(OCCCCO)cc1`, the Activity entry in [7] is on record as “Toxic”.
As to `CO[C@H]1/C=C/O[C@@]2(C)Oc3c(C)c(O)c4c(O)c(c5c(nc6cc(C)ccn65)c4c3C2=O)NC(=O)/C(C)=C\C=C\[C@H](C)[C@H](O)[C@@H](C)[C@@H](O)[C@@H](C)[C@H](OC(C)=O)[C@@H]1C` [RIFAXIMIN], a half-maximal response in series [8] (EC50) required 11.2 µM. Moreover, in series [9], the result was Active.

Source of the values: ChEMBL document CHEMBL3632562, “Diethylstilbestrol-scaffold-based pregnane X receptor modulators” (Eur J Med Chem, 2015).
